In ChEMBL document CHEMBL1667737, “Cytochrome P450 3A4 inhibitory constituents of the wood of Taxus yunnanensis” (J Nat Prod, 2011):
pIC50: −log10 of the molar value.

Legend:
Cytochrome P450 2D6 = Cytochrome P450 2D6 (Homo sapiens, UniProt P10635); assay: Inhibition of CYP2D6 after 30 mins by fluorometric assay; type: ADME; settings: for pIC50: read-out: IC50
How it was run: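 cDNA-expressed CYP2D6 in insect cell microsomes with AMMC ([…] in the enzyme/substrate mix), in pH 7.4 phosphate buffer with an NADP+/glucose-6-phosphate/G6PDH/MgCl2 regenerating system. Compound in MeOH, eight-point 1:3 serial dilution. 10 min prewarm, then 30 min at 37 °C. Stopped with acetonitrile–Tris. Triplicate; IC50 by linear interpolation.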

Cytochrome P450 3A4 = Cytochrome P450 3A4 (Homo sapiens, UniProt P08684); assay: Inhibition of CYP3A4 after 30 mins by fluorometric assay; type: ADME; settings: for pIC50: read-out: IC50
Sequence of Cytochrome P450 3A4 (P08684 whole entry): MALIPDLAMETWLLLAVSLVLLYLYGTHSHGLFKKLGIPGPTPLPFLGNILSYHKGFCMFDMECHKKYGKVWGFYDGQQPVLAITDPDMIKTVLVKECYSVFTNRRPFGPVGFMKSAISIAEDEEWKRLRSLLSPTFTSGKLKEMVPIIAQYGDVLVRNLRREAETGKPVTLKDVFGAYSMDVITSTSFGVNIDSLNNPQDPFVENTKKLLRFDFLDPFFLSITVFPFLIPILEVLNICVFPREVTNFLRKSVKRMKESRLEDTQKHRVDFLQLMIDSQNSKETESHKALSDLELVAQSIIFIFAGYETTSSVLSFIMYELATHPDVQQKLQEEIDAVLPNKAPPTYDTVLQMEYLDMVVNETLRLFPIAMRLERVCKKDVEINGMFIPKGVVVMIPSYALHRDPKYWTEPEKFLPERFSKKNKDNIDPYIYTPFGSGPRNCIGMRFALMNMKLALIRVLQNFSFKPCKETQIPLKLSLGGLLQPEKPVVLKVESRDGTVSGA
How it was run: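 cDNA-expressed CYP3A4 in insect cell microsomes (with insect cell control protein) O-dealkylating 7-benzyloxy-4-trifluoromethylcoumarin to fluorescent 7-HFC. Samples in MeOH, 8-point 1:3 serial dilutions in pH 7.4 potassium phosphate with an NADP+/glucose-6-phosphate/G6PDH/MgCl2 regenerating system. 10 min prewarm, 30 min at 37 °C, stopped with acetonitrile–Tris base. Triplicate; IC50 by linear interpolation.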

Sequence of Cytochrome P450 2D6 (P10635 whole entry): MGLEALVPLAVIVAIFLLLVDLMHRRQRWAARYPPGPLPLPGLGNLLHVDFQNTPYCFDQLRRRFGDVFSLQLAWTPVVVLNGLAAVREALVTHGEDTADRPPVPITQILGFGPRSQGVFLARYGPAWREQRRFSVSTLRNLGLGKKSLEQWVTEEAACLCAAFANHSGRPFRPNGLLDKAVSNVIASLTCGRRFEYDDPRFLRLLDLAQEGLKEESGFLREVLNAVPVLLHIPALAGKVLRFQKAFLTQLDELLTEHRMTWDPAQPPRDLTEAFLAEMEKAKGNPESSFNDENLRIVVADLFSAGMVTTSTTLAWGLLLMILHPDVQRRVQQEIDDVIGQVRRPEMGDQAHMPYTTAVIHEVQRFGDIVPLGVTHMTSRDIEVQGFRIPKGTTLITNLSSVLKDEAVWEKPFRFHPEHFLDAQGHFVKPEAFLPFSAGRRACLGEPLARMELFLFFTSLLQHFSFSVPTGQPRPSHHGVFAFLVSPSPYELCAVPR

Question: What does the source list for `COc1cc([C@H](O)[C@H]2CO[C@H](c3ccc(O)c(O)c3)[C@H]2CO)ccc1O` [(7R)-7-HYDROXYTAXIRESINOL]?
Answer: IC50 (Cytochrome P450 2D6): Not Active; IC50 (Cytochrome P450 3A4): Not Active

Question: `COc1cc2c(cc1O)C(=O)[C@@H](CO)[C@H](CO)C2` was tested. Which IC50 (Cytochrome P450 2D6) did it give?
Answer: Not Active

Question: And the IC50 (Cytochrome P450 3A4)?
Answer: Not Active

Question: `COc1cc([C@H]2c3cc(O)c(OC)cc3C[C@@H](CO)[C@@H]2CO)ccc1O` [ISOLARICIRESINOL] was tested. Which pIC50 (Cytochrome P450 2D6) did it give?
Answer: 4.01

Question: And the pIC50 (Cytochrome P450 3A4)?
Answer: < 4.00

Question: What does the source list for `COc1cc(C[C@@H](CO)[C@H](CO)Cc2ccc(O)c(OC)c2)ccc1O` [(+)-SECOISOLARICIRESINOL]?
Answer: pIC50 (Cytochrome P450 2D6): < 4.00; pIC50 (Cytochrome P450 3A4): 4.33

Question: Which results are given for `COc1cc([C@H]2OC[C@H]([C@@H](O)c3ccc(O)c(OC)c3)[C@@H]2CO)ccc1O`?
Answer: pIC50 (Cytochrome P450 2D6): < 4.00; pIC50 (Cytochrome P450 3A4): 4.18

Question: `COc1cc([C@@H](O)[C@@H]2CO[C@H](c3ccc(O)c(OC)c3)[C@H]2CO)ccc1O` [TANEGOOL] was tested. Which IC50 (Cytochrome P450 2D6) did it give?
Answer: Not Active

Question: What about the IC50 (Cytochrome P450 3A4) of the same molecule?
Answer: Not Active

Question: How did the pIC50 (Cytochrome P450 2D6) turn out when `COc1cc([C@H]2c3cc(O)c(OC)cc3C[C@H]3C(=O)OC[C@H]23)ccc1O` [ALPHA-CONIDENDRIN] was run?
Answer: 4.75

Question: And the pIC50 (Cytochrome P450 3A4)?
Answer: 6.70

Question: With `COc1cc2c(cc1O)[C@H](c1ccc(O)c(O)c1)[C@@H](CO)[C@H](CO)C2` [ISOTAXIRESINOL] as the molecule, how does the IC50 (Cytochrome P450 2D6) read?
Answer: Not Active

Question: What about the IC50 (Cytochrome P450 3A4) of the same molecule?
Answer: Not Active

Question: `COc1cc(C[C@H]2CO[C@H](c3ccc(O)c(OC)c3)[C@H]2CO)ccc1O` [LARICIRESINOL] was tested. Which pIC50 (Cytochrome P450 2D6) did it give?
Answer: < 4.00

Question: And the pIC50 (Cytochrome P450 3A4)?
Answer: 4.59

Question: `COc1cc(C[C@H]2CO[C@H](c3ccc(O)c(O)c3)[C@H]2CO)ccc1O` [TAXIRESINOL] was tested. Which pIC50 (Cytochrome P450 2D6) did it give?
Answer: 4.17

Question: And the pIC50 (Cytochrome P450 3A4)?
Answer: 4.07

Question: With `COc1cc([C@@H]2Oc3cc(CCCO)ccc3O[C@H]2CO)ccc1O` as the molecule, how does the pIC50 (Cytochrome P450 2D6) read?
Answer: < 4.00

Question: And the pIC50 (Cytochrome P450 3A4)?
Answer: 4.27
